Many of the other results were omitted from the sample, so hits are more common in it than they were.
YB-1 expr inh – YB-1 expression inhibition; delta delta Cp (YB-1 minus CDIP) (concentration not given with the values); 30,000 compounds, 0.37% hits; U2OS, qRT-PCR YB-1 vs CDIP delta delta Cp, 16 h; hits give high values; zero = DMSO, each unit about twofold;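 active = delta delta Cp rounded down to an integer at or above 3, about 3 SD of DMSO wells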;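 also: higher means less YB-1 transcript or more CDIP transcript relative to DMSO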
T cruzi intra – blocks T. cruzi growth inside host cells; intracellular Trypanosoma cruzi in host cells, plate reader; activity score (inhibition), % at 5.01 µM; 22,000 compounds, 4.9% hits; in the data active = activity score above about 55%;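 also: parasites and compound incubated about four days before reading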
INS-1E rescue – rescue of cytokine-induced death in INS-1E beta cells. protection from cytokine-induced ATP loss, % at 10 µM. INS-1E cytokine-induced death, ATP luminescence, 48 h; normalised: neutral wells 0, positive control 100. 20,000 compounds, 0.1% hits;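 active = mean replicate protection from cytokine-induced ATP loss at least 50% and at least 75% of replicates each reaching 50%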
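Test system: INS-1E rat cells | Quantity: 8000 cells per well | Medium: Phenol-red-free RPMI with 5% fetal bovine serum | Reagent: Cytokine cocktail of IFN-γ, TNF-α and IL-1β | Doses: One compound concentration, pin transfer | Timing: 48 h co-treatment, 10 min post-lysis read | Technique: Luminescent ATP assay (CellTiter-Glo)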
A number is an active result; . = inactive; / = not tested or not shown.

SMILES	YB-1 expr inh	T cruzi intra	INS-1E rescue
C[C@@H]1CN([C@H](C)CO)C(=O)Cc2cc(NS(=O)(=O)c3cccs3)ccc2O[C@H]1CN(C)Cc1ccc(C(=O)Nc2ccccc2N)cc1	.	.	.
COc1ccc(CN(C)C[C@@H]2Oc3ccc(NC(=O)Nc4ccccc4)cc3CC(=O)N([C@@H](C)CO)C[C@@H]2C)cc1	.	.	.
C[C@H](CO)N1C[C@H](C)[C@H](CN(C)S(=O)(=O)c2ccc(Cl)cc2)Oc2c(NC(=O)c3ccc(-c4nccs4)cc3)cccc2C1=O	.	63.4	.
C[C@H](CO)N1C[C@H](C)[C@H](CN(C)Cc2ccc(Cl)c(Cl)c2)Oc2c(NC(=O)Nc3ccc(C(F)(F)F)cc3)cccc2C1=O	.	63	.
Cc1sc2nc3c4ccccc4c(N4CCC(C)CC4)nn3c(=O)c2c1C	.	/	/
COc1ccc(S(=O)(=O)N(C)C[C@H]2Oc3ccc(NS(=O)(=O)c4ccc(F)cc4)cc3CC(=O)N([C@@H](C)CO)C[C@H]2C)cc1	.	.	.
CNC[C@@H]1Oc2ncc(-c3cc4ccccc4o3)cc2C(=O)N([C@H](C)CO)C[C@@H]1C	.	79	/
Cc1ccc(S(=O)(=O)Nc2ccc3c(c2)CC(=O)N([C@@H](C)CO)C[C@@H](C)[C@@H](CN(C)Cc2ccc(Oc4ccccc4)cc2)O3)cc1	.	69.6	.
CC1(C)CC(=O)C=C(Sc2nc3cc(Cl)ccc3s2)C1	.	/	/
C[C@@H]1CN([C@H](C)CO)C(=O)c2cccc(NC(=O)c3ccncc3)c2O[C@H]1CN(C)C	.	.	.
C[C@@H]1CCCCO[C@@H](CN(C)Cc2ccc(C(F)(F)F)cc2)[C@@H](C)CN([C@H](C)CO)C(=O)c2cc(NS(=O)(=O)c3ccccc3)ccc2O1	.	.	.
Cc1nc(-c2cc(C#N)c(SCCNS(=O)(=O)c3ccc(C(C)(C)C)cc3)nc2C)cs1	.	/	/
C[C@H](CO)N1C[C@H](C)[C@H](CN(C)C(=O)Nc2ccc(F)cc2)Oc2ncc(C#Cc3ccc(C(F)(F)F)cc3)cc2C1=O	.	88	/
C1=C(c2ccccc2)CC(c2ccccc2)=NN=C1c1ccccc1	.	/	/
O=c1c2ccccc2c(C=Nc2cccc(C(F)(F)F)c2)c(O)n1-c1ccccc1	.	/	/
COc1ccc(N=C(C)c2c(C(F)(F)F)[nH]n(-c3nc4ccccc4s3)c2=O)cc1OC	.	/	/
C[C@H]1CN([C@@H](C)CO)C(=O)c2cc(NC(=O)Nc3cccc4ccccc34)ccc2O[C@H]1CN(C)Cc1ccc2c(c1)OCO2	.	61.3	.
CCC(=O)c1ccc2c(c1)N(CC(C)N(C)C)c1ccccc1S2 (centres undefined)	.	/	/
C[C@H](CO)N1C[C@H](C)[C@H](CN(C)Cc2ccc(C(=O)Nc3ccccc3N)cc2)Oc2ccc(N(C)C)cc2CC1=O	.	59	65
Cc1ccc(S(=O)(=O)Nc2ccc3c(c2)CC(=O)N([C@H](C)CO)C[C@@H](C)[C@H](CN(C)Cc2ccc(C(=O)Nc4ccccc4N)cc2)O3)cc1	.	.	.
C[C@@H]1CN([C@H](C)CO)C(=O)Cc2cc(NC(=O)Nc3ccc(C(F)(F)F)cc3)ccc2O[C@H]1CN(C)CC1CCCCC1	.	83	.
CNc1[nH]cnc(=S)c1N	.	/	/
COc1ccccc1CC(=O)Nc1ccc(-c2nc3ccccc3[nH]2)cc1	.	/	/
O=P1(N2CCN(c3ccc(Cl)cc3)CC2)COc2ccccc2OC1	.	/	/
C[C@H]1CN([C@@H](C)CO)C(=O)c2cccc(NC(=O)Nc3cccc4ccccc34)c2O[C@H]1CN(C)Cc1ccc(C(=O)Nc2ccccc2N)cc1	.	67.7	.
SMILES	YB-1 expr inh	T cruzi intra	INS-1E rescue
C[C@H]1CN([C@@H](C)CO)C(=O)Cc2cc(NC(=O)Nc3cccc4ccccc34)ccc2O[C@@H]1CN(C)Cc1ccc(C(=O)O)cc1	.	.	.
COc1cccc(S(=O)(=O)N(C)C[C@@H]2Oc3ncc(-c4cc5ccccc5o4)cc3C(=O)N([C@H](C)CO)C[C@@H]2C)c1	.	.	/
Nc1cc(N)cc(C(=O)OCN2C(=O)c3ccccc3C2=O)c1	.	/	/
COC(=O)c1c(NC(=O)C(C)C)sc2c1CCC2	.	/	/
C[C@H](CO)N1C[C@H](C)[C@@H](CN(C)Cc2ccc(C(F)(F)F)cc2)Oc2c(NC(=O)c3nc4ccccc4s3)cccc2C1=O	.	62	.
C[C@H](CO)N1C[C@H](C)[C@H](CN(C)Cc2ccc(C(F)(F)F)cc2)Oc2ccc(NC(=O)Nc3ccc(F)cc3)cc2CC1=O	.	77.6	.
C=C1C(=O)O[C@H]2[C@H]1[C@@H](OC(=O)/C(C)=C\C)C(OC(C)=O)/C(C(=O)OC)=C\CC[C@@]1(C)O[C@H]21 (some centres undefined)	.	/	/
C[C@@H]1CN([C@H](C)CO)C(=O)c2cccc(NC(=O)Nc3ccccc3)c2O[C@H]1CN(C)C(=O)Nc1ccc(C(F)(F)F)cc1	.	.	.
COc1ccccc1NC(=O)c1cccc(S(=O)(=O)N2CCCC2)c1	.	/	/
O=C(OC[C@H]1O[C@@H](Oc2ccc(O)cc2)[C@H](O)[C@@H](O)[C@@H]1O)c1ccc(O)cc1	.	/	/
C[C@@H]1CN([C@H](C)CO)C(=O)c2cccc(NS(=O)(=O)c3cccs3)c2O[C@@H]1CN(C)Cc1ccc(C(=O)O)cc1	.	67.7	.
COc1cc(C(=O)NCc2ccccc2)cc(OC)c1OC	.	/	/
Cc1cccc(CN(C)C[C@@H]2Oc3ncc(-c4cc5ccccc5o4)cc3C(=O)N([C@H](C)CO)C[C@@H]2C)c1	.	70	/
C[C@H]1CN([C@@H](C)CO)C(=O)c2cccc(NC(=O)c3nc4ccccc4s3)c2O[C@@H]1CN(C)Cc1ccc(C(F)(F)F)cc1	.	64	.
COC(=O)c1ccc2c(c1)N(C)S(=O)(=O)/C(=C\Nc1ccc(Cl)cc1)C2=O	.	/	/
COc1cc(OC)nc(NCC(NC(=O)c2ccccc2)C(N)=O)n1 (centres undefined)	.	/	/
COc1ccc(C2C(C#N)=C(N)Oc3cc(C)n(CCc4ccc(OC)c(OC)c4)c(=O)c32)cc1 (centres undefined)	.	/	/
C[C@@H]1CN([C@@H](C)CO)C(=O)c2cccc(NC(=O)c3ccncc3)c2O[C@@H]1CN(C)Cc1ccc(-c2ccccc2)cc1	.	58.5	.
Cc1ccc(S(=O)(=O)Nc2ccc3c(c2)C(=O)N([C@H](C)CO)C[C@@H](C)[C@H](CN(C)Cc2ccc(Cl)c(Cl)c2)O3)cc1	.	.	.
O=C1c2ccccc2-c2c(NCCc3ccccc3)c(=O)[nH]c3cccc1c23	.	/	/
C[C@@H]1CN([C@@H](C)CO)C(=O)c2cccc(NC(=O)c3ccncc3)c2O[C@H]1CN(C)CC1CC1	.	.	.
C[C@H](CO)N1C[C@H](C)[C@H](CN(C)S(=O)(=O)c2ccc(C#N)cc2)Oc2ncc(-c3cccc(C(F)(F)F)c3)cc2C1=O	.	.	/
C[C@@H]1CCCCO[C@@H](CN(C)Cc2ccc(Cl)c(Cl)c2)[C@@H](C)CN([C@H](C)CO)C(=O)c2cc(NS(=O)(=O)c3cccs3)ccc2O1	.	67.7	.
Clc1ccc(Sc2ccc(-c3ccccn3)s2)cc1	.	/	/
Cc1ccc(S(=O)(=O)Nc2cccc3c2O[C@H](CN(C)Cc2ccc(Oc4ccccc4)cc2)[C@@H](C)CN([C@@H](C)CO)C3=O)cc1	.	.	.
C[C@@H]1CN([C@H](C)CO)C(=O)c2cc(NC(=O)Nc3ccccc3)ccc2O[C@@H]1CN(C)Cc1ccc(C(F)(F)F)cc1	.	.	/
